20 molecules from ChEMBL document CHEMBL2321806 (J Med Chem, 2013) can be followed below.

Experiment [1] concerns the target T1, Insulin-degrading enzyme (Homo sapiens, UniProt P14735). Nature of the experiment: Inhibition of human recombinant IDE-mediated FRET1 degradation. As to conditions: read-out: Ki(app).
In experiment [2] the target is Neprilysin (Homo sapiens) (UniProt P08473). The experiment is described as follows: Inhibition of NEP (unknown origin)-mediated omniMMP degradation up to 10 uM. An outline of the steps: (§1)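 Each protease (NEP, ECE1, ACE, MMP-2, MMP-7) was tested against the shared fluorogenic peptide substrate OmniMMP, with inhibitor concentrations up to 10 μM. IC50 values were taken from the dose-response data.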
Sequence of Neprilysin (Homo sapiens) (P08473 whole entry): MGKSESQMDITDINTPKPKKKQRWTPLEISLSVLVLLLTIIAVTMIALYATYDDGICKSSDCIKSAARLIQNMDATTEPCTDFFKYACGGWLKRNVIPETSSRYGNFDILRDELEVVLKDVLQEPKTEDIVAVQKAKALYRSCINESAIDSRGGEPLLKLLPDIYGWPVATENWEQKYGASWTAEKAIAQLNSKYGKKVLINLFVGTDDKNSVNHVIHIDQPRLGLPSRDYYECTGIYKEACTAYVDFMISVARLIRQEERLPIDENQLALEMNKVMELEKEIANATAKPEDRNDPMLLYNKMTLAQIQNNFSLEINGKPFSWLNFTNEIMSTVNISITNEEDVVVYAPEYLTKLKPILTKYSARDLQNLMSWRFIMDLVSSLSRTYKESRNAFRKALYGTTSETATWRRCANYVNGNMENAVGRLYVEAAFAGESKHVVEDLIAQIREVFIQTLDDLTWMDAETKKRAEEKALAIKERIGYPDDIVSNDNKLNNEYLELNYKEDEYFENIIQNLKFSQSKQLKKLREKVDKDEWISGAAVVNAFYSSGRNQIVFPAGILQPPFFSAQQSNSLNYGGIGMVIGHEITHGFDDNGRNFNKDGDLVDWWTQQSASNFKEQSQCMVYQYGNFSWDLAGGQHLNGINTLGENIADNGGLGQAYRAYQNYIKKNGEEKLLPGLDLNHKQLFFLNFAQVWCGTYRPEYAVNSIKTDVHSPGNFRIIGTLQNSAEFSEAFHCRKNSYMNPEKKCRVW

The target of experiment [3] is T2, Endothelin-converting enzyme 1 (Homo sapiens) (UniProt P42892).
T2 sequence (whole entry): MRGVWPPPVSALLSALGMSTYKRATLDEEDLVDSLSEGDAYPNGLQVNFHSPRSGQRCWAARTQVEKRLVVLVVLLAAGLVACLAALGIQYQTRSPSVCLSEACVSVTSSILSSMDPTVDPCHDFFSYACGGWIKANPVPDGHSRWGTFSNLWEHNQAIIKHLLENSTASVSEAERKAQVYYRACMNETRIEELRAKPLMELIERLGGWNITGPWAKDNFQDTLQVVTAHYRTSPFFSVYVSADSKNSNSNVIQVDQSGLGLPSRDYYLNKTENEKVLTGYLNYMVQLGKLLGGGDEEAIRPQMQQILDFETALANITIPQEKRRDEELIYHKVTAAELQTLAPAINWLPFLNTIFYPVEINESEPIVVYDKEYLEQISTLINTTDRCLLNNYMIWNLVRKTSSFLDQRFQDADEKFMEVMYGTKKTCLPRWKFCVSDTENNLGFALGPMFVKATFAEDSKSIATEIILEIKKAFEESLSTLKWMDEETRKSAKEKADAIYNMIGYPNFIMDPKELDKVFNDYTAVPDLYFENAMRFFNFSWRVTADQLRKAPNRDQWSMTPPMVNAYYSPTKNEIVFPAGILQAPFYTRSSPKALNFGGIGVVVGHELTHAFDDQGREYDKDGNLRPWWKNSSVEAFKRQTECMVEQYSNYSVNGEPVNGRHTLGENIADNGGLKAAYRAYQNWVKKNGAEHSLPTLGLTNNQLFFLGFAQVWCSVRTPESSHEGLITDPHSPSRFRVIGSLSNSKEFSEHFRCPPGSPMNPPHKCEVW
The experiment is described as follows: Inhibition of ECE1 (unknown origin)-mediated omniMMP degradation up to 10 uM. An outline of the steps:
as §1

The target of experiment [4] is 72 kDa type IV collagenase (Homo sapiens) (UniProt P08253). The experiment is described as follows: Inhibition of MMP2 (unknown origin)-mediated omniMMP degradation up to 10 uM. A digest of the protocol: as §1
Sequence of 72 kDa type IV collagenase (Homo sapiens) (P08253 110-660 limits assumed): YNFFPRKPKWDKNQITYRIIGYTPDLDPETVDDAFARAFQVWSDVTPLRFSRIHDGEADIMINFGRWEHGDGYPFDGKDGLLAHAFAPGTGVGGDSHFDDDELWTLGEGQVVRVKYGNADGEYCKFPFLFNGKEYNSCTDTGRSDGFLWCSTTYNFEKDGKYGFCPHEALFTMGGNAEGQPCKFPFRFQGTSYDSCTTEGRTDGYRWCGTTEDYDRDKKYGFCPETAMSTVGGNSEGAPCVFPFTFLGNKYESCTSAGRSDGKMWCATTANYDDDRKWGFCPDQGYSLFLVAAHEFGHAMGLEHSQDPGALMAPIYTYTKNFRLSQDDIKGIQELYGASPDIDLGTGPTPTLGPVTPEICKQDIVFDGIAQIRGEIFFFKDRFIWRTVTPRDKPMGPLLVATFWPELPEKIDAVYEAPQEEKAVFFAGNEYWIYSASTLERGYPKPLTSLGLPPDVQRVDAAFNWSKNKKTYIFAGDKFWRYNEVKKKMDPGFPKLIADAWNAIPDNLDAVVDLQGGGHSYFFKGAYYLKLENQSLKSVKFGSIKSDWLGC
In experiment [5] the target is Angiotensin-converting enzyme (Homo sapiens) (UniProt P12821). Nature of the experiment: Inhibition of ACE (unknown origin)-mediated omniMMP degradation up to 10 uM. A digest of the protocol: as §1
Sequence of Angiotensin-converting enzyme (Homo sapiens) (P12821 whole entry): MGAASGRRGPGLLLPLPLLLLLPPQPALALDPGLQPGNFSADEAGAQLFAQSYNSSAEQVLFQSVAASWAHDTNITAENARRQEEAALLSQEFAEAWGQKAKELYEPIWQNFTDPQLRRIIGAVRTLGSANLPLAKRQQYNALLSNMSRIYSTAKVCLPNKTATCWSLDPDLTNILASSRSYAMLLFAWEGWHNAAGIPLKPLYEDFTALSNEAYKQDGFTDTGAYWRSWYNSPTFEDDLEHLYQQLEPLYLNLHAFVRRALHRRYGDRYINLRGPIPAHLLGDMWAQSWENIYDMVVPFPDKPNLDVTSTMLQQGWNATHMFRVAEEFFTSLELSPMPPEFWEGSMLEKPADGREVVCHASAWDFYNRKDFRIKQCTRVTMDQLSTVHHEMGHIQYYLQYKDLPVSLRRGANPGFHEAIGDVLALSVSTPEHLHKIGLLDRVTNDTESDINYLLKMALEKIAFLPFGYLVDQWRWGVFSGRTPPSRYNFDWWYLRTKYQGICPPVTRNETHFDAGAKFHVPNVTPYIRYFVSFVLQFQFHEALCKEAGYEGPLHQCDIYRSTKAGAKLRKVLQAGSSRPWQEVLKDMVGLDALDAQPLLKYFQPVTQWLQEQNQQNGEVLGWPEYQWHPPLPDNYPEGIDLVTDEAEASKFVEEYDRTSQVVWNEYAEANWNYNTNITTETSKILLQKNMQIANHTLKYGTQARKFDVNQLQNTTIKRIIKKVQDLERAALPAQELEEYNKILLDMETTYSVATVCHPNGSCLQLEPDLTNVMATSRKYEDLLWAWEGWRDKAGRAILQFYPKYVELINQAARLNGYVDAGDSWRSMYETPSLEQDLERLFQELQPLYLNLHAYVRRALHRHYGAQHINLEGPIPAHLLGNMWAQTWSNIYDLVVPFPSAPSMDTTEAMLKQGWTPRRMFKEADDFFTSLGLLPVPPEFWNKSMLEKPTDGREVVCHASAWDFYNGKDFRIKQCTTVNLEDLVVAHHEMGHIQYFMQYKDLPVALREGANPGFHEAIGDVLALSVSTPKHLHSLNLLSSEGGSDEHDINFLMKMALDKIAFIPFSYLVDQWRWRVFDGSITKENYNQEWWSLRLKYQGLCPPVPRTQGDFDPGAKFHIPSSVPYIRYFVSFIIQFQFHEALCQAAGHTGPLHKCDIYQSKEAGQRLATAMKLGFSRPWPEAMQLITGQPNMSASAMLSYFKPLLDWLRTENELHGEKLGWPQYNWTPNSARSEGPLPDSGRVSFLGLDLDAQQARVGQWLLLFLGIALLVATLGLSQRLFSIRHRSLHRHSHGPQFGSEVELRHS
For experiment [6], the target named is T3, Matrilysin (Homo sapiens) (UniProt P09237).
T3 sequence (whole entry): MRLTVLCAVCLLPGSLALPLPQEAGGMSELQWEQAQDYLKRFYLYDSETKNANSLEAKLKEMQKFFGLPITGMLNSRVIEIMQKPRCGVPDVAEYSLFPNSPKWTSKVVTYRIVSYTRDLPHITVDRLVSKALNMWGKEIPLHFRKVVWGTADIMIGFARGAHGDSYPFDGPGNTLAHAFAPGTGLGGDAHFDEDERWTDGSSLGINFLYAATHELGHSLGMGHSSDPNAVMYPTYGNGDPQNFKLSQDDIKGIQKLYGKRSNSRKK
Nature of the experiment: Inhibition of MMP7 (unknown origin)-mediated omniMMP degradation up to 10 uM. An outline of the steps:
as §1

In experiment [7] the target is T1, Insulin-degrading enzyme. Nature of the experiment: Inhibition of human recombinant IDE-mediated insulin degradation. As to conditions: read-out: Ki(app). An outline of the steps: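 Insulin (2 nM) breakdown by recombinant human IDE in 50 mM HEPES pH 7.4, 100 mM NaCl, 10 mM MgCl₂, 0.05% BSA at 22 °C.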
Experiment [8] has as its target T1, Insulin-degrading enzyme. Nature of the experiment: Inhibition of human recombinant IDE-mediated fluorescein-Abeta-(1-40)-Lys-biotin degradation. As to conditions: read-out: Ki(app). An outline of the steps: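 Aβ (200 nM) degradation by recombinant human IDE at 22 °C in HEPES pH 7.4 buffer with 100 mM NaCl, 10 mM MgCl₂, 0.05% BSA.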
Experiment [9] addresses T1, Insulin-degrading enzyme. Nature of the experiment: Selectivity ratio of apparent Ki for human recombinant IDE-mediated insulin degradation to apparent Ki for human recombinant IDE-mediated FRET1 degradation.
The next experiment addresses T4, Matrilysin (Homo sapiens, UniProt P09237).
T4 sequence (P09237 whole entry): T3 sequence (whole entry)
Nature of the experiment: (§2) Inhibition of MMP7 (unknown origin)-mediated omniMMP degradation. An outline of the steps:
as §1

Experiment [10] deals with T3, Matrilysin (Homo sapiens). The description is as §2. A digest of the protocol: as §1

As usually defined, the pKi is −log10 of the Ki, conventionally taken in molar units. Broadly, the pIC50 is the IC50 on a negative log10 scale, so that one unit is a factor of ten.

pIC50, pKi: −log10 of the molar value. The source made the active and inactive calls. No cut-off for these calls is given here.

T1 sequence (P14735 whole entry): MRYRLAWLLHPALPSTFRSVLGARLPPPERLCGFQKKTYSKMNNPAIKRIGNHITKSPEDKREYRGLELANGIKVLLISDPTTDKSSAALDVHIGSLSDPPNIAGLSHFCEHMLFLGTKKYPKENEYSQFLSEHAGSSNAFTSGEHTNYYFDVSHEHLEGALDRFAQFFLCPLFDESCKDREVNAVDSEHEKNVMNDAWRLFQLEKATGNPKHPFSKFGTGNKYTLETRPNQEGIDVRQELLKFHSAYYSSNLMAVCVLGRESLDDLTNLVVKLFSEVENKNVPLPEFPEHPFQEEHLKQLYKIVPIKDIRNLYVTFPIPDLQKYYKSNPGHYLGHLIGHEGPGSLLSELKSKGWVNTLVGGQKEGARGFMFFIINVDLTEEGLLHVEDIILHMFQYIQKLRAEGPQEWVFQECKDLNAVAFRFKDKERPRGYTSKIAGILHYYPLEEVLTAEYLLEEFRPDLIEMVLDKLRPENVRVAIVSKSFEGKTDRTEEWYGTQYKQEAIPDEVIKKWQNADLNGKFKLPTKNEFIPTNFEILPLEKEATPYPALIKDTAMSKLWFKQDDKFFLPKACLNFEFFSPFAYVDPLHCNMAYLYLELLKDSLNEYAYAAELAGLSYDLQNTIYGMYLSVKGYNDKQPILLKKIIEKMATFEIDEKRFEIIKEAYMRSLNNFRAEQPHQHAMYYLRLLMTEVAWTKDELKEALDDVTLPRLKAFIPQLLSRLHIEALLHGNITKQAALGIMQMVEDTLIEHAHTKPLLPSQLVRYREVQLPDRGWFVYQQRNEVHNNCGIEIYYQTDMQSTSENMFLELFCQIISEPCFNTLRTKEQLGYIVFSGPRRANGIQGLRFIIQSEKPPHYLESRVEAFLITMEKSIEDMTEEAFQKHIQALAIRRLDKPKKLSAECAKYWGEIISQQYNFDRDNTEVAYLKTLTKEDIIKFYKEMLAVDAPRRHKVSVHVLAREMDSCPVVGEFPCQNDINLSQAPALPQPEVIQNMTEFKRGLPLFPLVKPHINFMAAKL

In the case of `C=CCOC(=O)[C@H](CCCNC(=N)N)NC(=O)[C@H](CC(=O)NO)Cc1ccc2ccccc2c1`, the pKi at Insulin-degrading enzyme [1] was 5.28.

Consider `N=C(N)NCCCC[C@H](NC(=O)[C@H](CC(=O)NO)Cc1ccc2ccccc2c1)C(N)=O`, for which the pKi at Insulin-degrading enzyme [1] was less than 4.48.

On to `NC(=O)[C@H](CCCN=C(N)N)NC(=O)[C@H](CC(=O)NO)Cc1ccc2ccccc2c1`, for which the pKi on Insulin-degrading enzyme [1] was less than 4.48.

For `N=C(N)NCCC[C@H](NC(=O)[C@H](CC(=O)NO)Cc1ccc2ccccc2c1)C(=O)N[C@@H](Cc1c[nH]c2ccccc12)C(=O)N[C@@H](CCC(=O)O)C(N)=O`, the pKi at Insulin-degrading enzyme [1] was 7.13.

As for `N=C(N)NCCC[C@H](NC(=O)[C@H](Cc1ccc2ccccc2c1)[C@@H](O)C(=O)NO)C(=O)N[C@@H](Cc1c[nH]c2ccccc12)C(=O)N[C@@H](CCC(=O)O)C(N)=O`, the inhibition result in experiment [2], in experiment [3], in [4], in experiment [5] and in [6] was “inactive” each time.

As for `NC(=O)[C@H](CCC(=O)O)NC(=O)[C@H](Cc1c[nH]c2ccccc12)NC(=O)[C@H](CCCN=C(N)N)NC(=O)[C@H](Cc1ccc2ccccc2c1)[C@@H](O)C(=O)NO`, the pKi at Insulin-degrading enzyme [7] is 5.72; at Insulin-degrading enzyme [8], 6.03; on Insulin-degrading enzyme [1] it was 6.99.

As to `N=C(N)NCCC[C@@H](NC(=O)[C@@H](Cc1c[nH]c2ccccc12)NC(=O)[C@H](N)CCC(=O)O)C(=O)N[C@H](Cc1ccc2ccccc2c1)C(=O)NO`, at Insulin-degrading enzyme [9], the Ratio Ki(app) is greater than 60.

On to `NC(=O)[C@H](CCCN=C(N)N)NC(=O)[C@H](Cc1ccc2ccccc2c1)[C@@H](O)C(=O)NO`, for which, on Insulin-degrading enzyme [1], the pKi was 5.15.

In the case of `CC[C@@H](C)[C@H]1NC(=O)[C@@H](Cc2ccccc2)NC(=O)[C@@H](Cc2cnc[nH]2)NC(=O)[C@@H](CC(=O)O)NC(=O)CC[C@H](C(=O)N[C@H](Cc2c[nH]c3ccccc23)C(=O)N[C@H](CCCN=C(N)N)C(=O)N[C@H](Cc2ccc3ccccc3c2)C(=O)NO)NC(=O)[C@@H](CCCN=C(N)N)NC1=O`, the pKi was 6.77 on Insulin-degrading enzyme [7], 6.61 on Insulin-degrading enzyme [8] and 7.64 at Insulin-degrading enzyme [1].

Consider `NC(=O)[C@H](CCCN=C(N)N)NC(=O)[C@@H](CC(=O)NO)Cc1ccc2ccccc2c1`, for which, on Insulin-degrading enzyme [1], the pKi is 5.94.

With `C=CCOC(=O)[C@H](CCCN=C(N)N)NC(=O)[C@@H](CC(=O)NO)Cc1ccc2ccccc2c1`, the pKi on Insulin-degrading enzyme [7] was 5.89; on Insulin-degrading enzyme [8], 6.97; on Insulin-degrading enzyme [1], 7.06.

Take `N=C(N)NCCCC[C@H](NC(=O)[C@@H](CC(=O)NO)Cc1ccc2ccccc2c1)C(N)=O`: the pKi at Insulin-degrading enzyme [1] was less than 4.48.

On to `NC(=O)[C@H](CCCN=C(N)N)NC(=O)[C@H](Cc1ccc2ccccc2c1)[C@H](O)C(=O)NO`, for which the negative-log Ki (pKi) at Insulin-degrading enzyme [1] is 5.11.

For the molecule `CC(=O)N[C@@H](CCC(=O)O)C(=O)N[C@@H](Cc1c[nH]c2ccccc12)C(=O)N[C@@H](CCCN=C(N)N)C(=O)[C@H](CC(=O)NO)Cc1ccc2ccccc2c1`, the pKi at Insulin-degrading enzyme [1] is 7.11.

In the case of `NC(=O)[C@H](CCC(=O)O)NC(=O)[C@H](Cc1c[nH]c2ccccc12)NC(=O)[C@H](CCCN=C(N)N)NC(=O)[C@H](Cc1ccc2ccccc2c1)[C@H](O)C(=O)NO`, the pKi on Insulin-degrading enzyme [7] is 6.56; at Insulin-degrading enzyme [8], 7.15; at Insulin-degrading enzyme [1], 7.59. At Matrilysin, this molecule gave a pIC50 of 5.94.

On to `N=C(N)NCCCC[C@H](NC(=O)[C@H](Cc1ccc2ccccc2c1)[C@H](O)C(=O)NO)C(N)=O`, for which the pKi at Insulin-degrading enzyme [1] is less than 4.48.

Take `NC(N)=NCCC[C@@H](NC(=O)[C@@H](Cc1c[nH]c2ccccc12)NC(=O)[C@H](N)CCC(=O)O)C(=O)N[C@H](Cc1ccc2ccccc2c1)C(=O)NO`: the pKi at Insulin-degrading enzyme [7] was 5.49; on Insulin-degrading enzyme [8], 6.64; at Insulin-degrading enzyme [1], 7.30.

On to `CC(=O)N[C@@H](CCC(=O)NCCNc1cccc2c(S(=O)(=O)O)cccc12)C(=O)N[C@H](Cc1ccc(O)cc1)C(=O)N(C(=O)c1ccccc1)[C@H](Cc1ccccc1)C(=O)N[C@H](Cc1ccc2ccccc2c1)C(=O)NO`, for which the pKi was 6.39 on Insulin-degrading enzyme [7], 8.85 on Insulin-degrading enzyme [8] and 7.36 on Insulin-degrading enzyme [1].

On to `N=C(N)NCCC[C@@H](NC(=O)[C@@H](Cc1ccc(O)cc1)NC(=O)[C@H](N)CCC(=O)O)C(=O)N[C@H](Cc1ccc2ccccc2c1)C(=O)NO`, for which the pKi is 6.08 on Insulin-degrading enzyme [7], 6.44 on Insulin-degrading enzyme [8] and 7.07 on Insulin-degrading enzyme [1].

Turning to `N=C(N)NCCC[C@H](NC(=O)[C@@H](CC(=O)NO)Cc1ccc2ccccc2c1)C(=O)N[C@@H](Cc1c[nH]c2ccccc12)C(=O)N[C@@H](CCC(=O)O)C(N)=O`, the figures for the pKi on Insulin-degrading enzyme [7], at Insulin-degrading enzyme [8] and at Insulin-degrading enzyme [1] were 7.42, 7.66 and 8.53, respectively. Further, the inhibition entry in experiment [10] is “Active”.
